Measured values reported in ChEMBL document CHEMBL1671627, “Increasing trends in antimicrobial resistance among clinically important anaerobes and Bacteroides fragilis isolates causing nosocomial infections: emerging resistance to carbapenems” (2008).
Values after ≈ are worked out from the molar mass of the structure shown.

Assays:
Type in all cases: functional
[1] = tested on: Prevotella intermedia; assay: Antibacterial activity against Prevotella intermedia assessed as susceptible isolates by CLSI agar dilution method
[2] = tested on: Bacteroides caccae; assay: Antibacterial activity against beta-lactamase producing Bacteroides caccae assessed as resistant isolates by CLSI agar dilution method in presence of Tazobactam
Summary of the method: (§1)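 207 nonduplicate anaerobic blood isolates from patients with bloodstream infections at NTUH, collected January–December 2006. MICs were determined by agar dilution following CLSI guidelines. Inocula were applied with a Steers replicator onto supplemented Brucella blood agar and incubated 48 h at 35°C in an anaerobic chamber. MIC was the lowest concentration inhibiting growth. B. fragilis ATCC 25285, B. thetaiotaomicron ATCC 29741 and E. lentum ATCC 43055 served as controls in each run.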

[3] = tested on: Peptoniphilus asaccharolyticus; assay: Antibacterial activity against beta-lactamase producing Peptoniphilus asaccharolyticus assessed as resistant isolates by CLSI agar dilution method
[4] = tested on: Parvimonas micra; assay: Antibacterial activity against beta-lactamase producing Micromonas micros by CLSI agar dilution method in presence of Tazobactam
Summary of the method: (§2)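 CLSI agar dilution MICs for anaerobic blood isolates (nonduplicate) collected from bloodstream-infection patients at a Taiwanese tertiary hospital, January–December 2006. Isolates were spotted by Steers replicator onto supplemented Brucella blood agar and incubated anaerobically for 48 h at 35°C. MIC was the lowest drug concentration inhibiting growth. Each run included B. fragilis ATCC 25285, B. thetaiotaomicron ATCC 29741 and E. lentum ATCC 43055 as quality-control strains.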

[5] = tested on: Clostridium septicum; assay: Antibacterial activity against beta-lactamase producing Clostridium septicum assessed as resistant isolates by CLSI agar dilution method in presence of Tazobactam; summary of the method: as §1
[6] = tested on: Fusobacterium necrophorum; assay: Antibacterial activity against Fusobacterium necrophorum assessed as susceptible isolates by CLSI agar dilution method in presence of Tazobactam
Summary of the method: (§3)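 Agar dilution per CLSI guidelines on nonduplicate anaerobic bloodstream isolates collected at NTUH, January to December 2006. Isolates were spotted by Steers replicator onto supplemented Brucella blood agar and incubated anaerobically for 48 h at 35°C. MIC was the lowest drug concentration that inhibited growth. B. fragilis ATCC 25285, B. thetaiotaomicron ATCC 29741 and E. lentum ATCC 43055 were run as QC in each run.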

[7] = tested on: Fusobacterium varium; assay: Antibacterial activity against Fusobacterium varium assessed as susceptible isolates by CLSI agar dilution method
[8] = tested on: Prevotella melaninogenica; assay: Antibacterial activity against Prevotella melaninogenica assessed as susceptible isolates by CLSI agar dilution method
[9] = tested on: Finegoldia magna; assay: Antibacterial activity against beta-lactamase producing Finegoldia magna by CLSI agar dilution method
[10] = tested on: Clostridium paraputrificum; assay: Antibacterial activity against beta-lactamase producing Clostridium paraputrificum assessed as resistant isolates by CLSI agar dilution method in presence of Tazobactam; summary of the method: as §1
[11] = tested on: Bacteroides thetaiotaomicron; assay: Antibacterial activity against beta-lactamase producing Bacteroides thetaiotaomicron assessed as susceptible isolates by CLSI agar dilution method in presence of Tazobactam; summary of the method: as §3
[12] = tested on: Clostridium septicum; assay: Antibacterial activity against beta-lactamase producing Clostridium septicum by CLSI agar dilution method in presence of Tazobactam; summary of the method: as §2
[13] = tested on: Clostridium paraputrificum; assay: Antibacterial activity against beta-lactamase producing Clostridium paraputrificum assessed as susceptible isolates by CLSI agar dilution method in presence of Tazobactam; summary of the method: as §2
[14] = tested on: Clostridium tertium; assay: Antibacterial activity against beta-lactamase producing Clostridium tertium by CLSI agar dilution method
[15] = tested on: Clostridium perfringens; assay: microbe, parasite or virus in culture
[16] = tested on: Bacteroides fragilis; assay: Antibacterial activity against Bacteroides fragilis assessed as resistant isolates by CLSI agar dilution method
[17] = tested on: Peptoniphilus asaccharolyticus; assay: Antibacterial activity against beta-lactamase producing Peptoniphilus asaccharolyticus by CLSI agar dilution method in presence of Tazobactam; summary of the method: as §2
[18] = tested on: Bacteroides thetaiotaomicron; assay: Antibacterial activity against beta-lactamase producing Bacteroides thetaiotaomicron assessed as resistant isolates by CLSI agar dilution method in presence of Tazobactam; summary of the method: as §1
[19] = tested on: Bacteroides uniformis; assay: Antibacterial activity against beta-lactamase producing Bacteroides uniformis assessed as resistant isolates by CLSI agar dilution method
[20] = tested on: Bacteroides fragilis; assay: Antibacterial activity against Bacteroides fragilis by CLSI agar dilution method in presence of Tazobactam; summary of the method: as §3
[21] = tested on: Prevotella intermedia; assay: Antibacterial activity against Prevotella intermedia assessed as resistant isolates by CLSI agar dilution method
[22] = tested on: Bacteroides thetaiotaomicron; assay: Antibacterial activity against beta-lactamase producing Bacteroides thetaiotaomicron assessed as susceptible isolates by CLSI agar dilution method
[23] = tested on: Clostridium septicum; assay: Antibacterial activity against beta-lactamase producing Clostridium septicum assessed as susceptible isolates by CLSI agar dilution method
[24] = tested on: Prevotella melaninogenica; assay: Antibacterial activity against Prevotella melaninogenica by CLSI agar dilution method
[25] = tested on: Bacteroides uniformis; assay: Antibacterial activity against beta-lactamase producing Bacteroides uniformis by CLSI agar dilution method in presence of Tazobactam; summary of the method: as §3
[26] = tested on: Prevotella melaninogenica; assay: Antibacterial activity against Prevotella melaninogenica assessed as resistant isolates by CLSI agar dilution method in presence of clavulanate; summary of the method: as §1
[27] = tested on: Bacteroides caccae; assay: Antibacterial activity against beta-lactamase producing Bacteroides caccae assessed as susceptible isolates by CLSI agar dilution method in presence of clavulanate; summary of the method: as §3
[28] = tested on: Fusobacterium nucleatum; assay: Antibacterial activity against Fusobacterium nucleatum assessed as susceptible isolates by CLSI agar dilution method in presence of clavulanate; summary of the method: as §3
[29] = tested on: Bacteroides caccae; assay: Antibacterial activity against beta-lactamase producing Bacteroides caccae assessed as resistant isolates by CLSI agar dilution method in presence of clavulanate; summary of the method: as §1
[30] = tested on: Clostridium septicum; assay: Antibacterial activity against beta-lactamase producing Clostridium septicum assessed as resistant isolates by CLSI agar dilution method in presence of clavulanate; summary of the method: as §1
[31] = tested on: Prevotella melaninogenica; assay: Antibacterial activity against Prevotella melaninogenica by CLSI agar dilution method in presence of clavulanate; summary of the method: as §3
[32] = tested on: Fusobacterium necrophorum; assay: Antibacterial activity against Fusobacterium necrophorum assessed as resistant isolates by CLSI agar dilution method in presence of clavulanate; summary of the method: as §1
[33] = tested on: Clostridium septicum; assay: Antibacterial activity against beta-lactamase producing Clostridium septicum by CLSI agar dilution method in presence of clavulanate; summary of the method: as §2
[34] = tested on: Bacteroides thetaiotaomicron; assay: Antibacterial activity against beta-lactamase producing Bacteroides thetaiotaomicron by CLSI agar dilution method in presence of clavulanate; summary of the method: as §3
[35] = tested on: Bacteroides uniformis; assay: Antibacterial activity against beta-lactamase producing Bacteroides uniformis assessed as resistant isolates by CLSI agar dilution method in presence of clavulanate; summary of the method: as §1
[36] = tested on: Bacteroides uniformis; assay: Antibacterial activity against beta-lactamase producing Bacteroides uniformis assessed as susceptible isolates by CLSI agar dilution method in presence of clavulanate; summary of the method: as §3
[37] = tested on: Clostridium perfringens; assay: microbe, parasite or virus in culture; remark: listed apart in the source
[38] = tested on: Bacteroides caccae; assay: Antibacterial activity against beta-lactamase producing Bacteroides caccae by CLSI agar dilution method in presence of clavulanate; summary of the method: as §3

## CCN1CCN(C(=O)N[C@@H](C(=O)N[C@@H]2C(=O)N3[C@@H]2SC(C)(C)[C@@H]3C(=O)O)c2ccccc2)C(=O)C1=O [PIPERACILLIN]
[1]
  Activity: 71%
[2]
  Activity: 4%
[3]
  Activity: 3%
[4]
  MIC: 0.03 mg/L
  MIC50: 0.03 mg/L
  MIC90: 2 mg/L
[5]
  Activity: 0%
[6]
  Activity: 100%
[7]
  Activity: 90%
[8]
  Activity: 71%
[9]
  MIC50: 0.12 mg/L (≈ 0.232 µM)
  MIC90: 8 mg/L (≈ 15.5 µM)
[10]
  Activity: 0%
[11]
  Activity: 93%
[12]
  MIC50: 0.5 mg/L
  MIC90: 2 mg/L
[13]
  Activity: 100%
[14]
  MIC50: 0.25 mg/L (≈ 0.483 µM)
  MIC90: 2 mg/L (≈ 3.86 µM)
[15]
  MIC50: 0.25 mg/L (≈ 0.483 µM)
  MIC90: 2 mg/L (≈ 3.86 µM)
[16]
  Activity: 35%
[17]
  MIC: 0.03 mg/L
  MIC50: 0.03 mg/L
  MIC90: 2 mg/L
[18]
  Activity: 0%
[19]
  Activity: 65%
[20]
  MIC50: 1 mg/L
  MIC90: 8 mg/L
[21]
  Activity: 22%
[22]
  Activity: 63%
[23]
  Activity: 100%
[24]
  MIC50: 16 mg/L (≈ 30.9 µM)
  MIC90: 128 mg/L (≈ 247 µM)
[25]
  MIC50: 8 mg/L
  MIC90: 16 mg/L

## CC1(C)S[C@@H]2[C@H](NC(=O)[C@H](N)c3ccc(O)cc3)C(=O)N2[C@H]1C(=O)O [AMOXICILLIN]
[26]
  Activity: 6%
[27]
  Activity: 53%
[28]
  Activity: 89%
[29]
  Activity: 30%
[30]
  Activity: 4%
[31]
  MIC50: 4 mg/L
  MIC90: 16 mg/L
[32]
  Activity: 7%
[33]
  MIC50: 0.5 mg/L
  MIC90: 2 mg/L
[34]
  MIC: 4 mg/L
  MIC50: 4 mg/L
  MIC90: 32 mg/L
[35]
  Activity: 30%
[36]
  Activity: 53%
[37]
  MIC50: 0.5 mg/L (≈ 1.37 µM)
  MIC90: 2 mg/L (≈ 5.47 µM)
[38]
  MIC50: 8 mg/L
  MIC90: 32 mg/L
